# Screens (PubChem)
# HUVEC inhibit: human endothelial cell proliferation inhibition | HUVEC proliferation, CellTiter-Glo luminescence, 72 h; stronger effect = lower value | viability, % at 10 µM (by protocol) | 1.1% of 86,000 active;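 active means viability at or below 30%; inactive means viability above 30%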;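 further: 100% = median luminescence of DMSO-only cell control wells on each plate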
# HCT116 PTEN-null: growth suppressors of cells with PTEN tumor suppressor deletion. HCT116 PTEN-null viability, CellTiter-Glo, 60 h; stronger effect = lower value. viability, % at 10 µM. 1.2% of 140,000 active;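 active means viability at or below a set limit, 4 SD under the median of all tested compounds, cut at about 3.7% in these data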;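 further: PTEN knockout HCT116 line with beta catenin targeted HCT116 as companion control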
# Candida biofilm: kills Candida albicans biofilms. C. albicans biofilm + clotrimazole, Alamar Blue. inhibition, % at 6 µM. 0.14% of 85,000 active;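 active means inhibition above 20%; inactive means inhibition below 20%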;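 further: preformed 24 hr biofilms exposed to compound for 48 hr; 0% = biofilm without compound and 100% = blank killed by clotrimazole plus chlorhexidine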
# Lung fibro prol: blocks proliferation of human lung fibroblasts | LL 47 human lung fibroblast viability, ATP luminescence; stronger effect = lower value | viability, % at 10 µM | 1.1% of 85,000 active;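 active means viability at or below 50% in the single dose screen; inactive means viability above 50%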;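 further: compound exposure lasted 72 h before the ATP readout; 100% = median luminescence of untreated cell-only wells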
#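 Test system: LL 47 human lung fibroblasts / Quantity: 1,150 cells in each well / Medium: IMEM growth medium with 15% fetal bovine serum / Incubation: 72 h compound exposure at 37 °C after overnight plating / Detection: CellTiter-Glo luminescence measuring cellular ATP / Read-out: % viability versus median cells-only luminescence / Benchmarks: cell-only wells, no compound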
# H69AR growth 86K: blocks growth of human H69AR lung tumor cells; H69AR lung tumor viability, ATP luminescence, 72 h; stronger effect = lower value; viability, % at 10 µM; 6% of 85,000 active; AID 598;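 active means viability at or below 40%; inactive means viability above 40%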;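 further: multidrug resistant small cell line overexpressing MRP-1 efflux transporter; 100% = mean luminescence of untreated control wells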
# HCT116 bCat-KO: beta-catenin-lacking colon tumor cell growth suppression | HCT116 beta-catenin knockout viability, CellTiter-Glo, 60 h; stronger effect = lower value | viability, % at 10 µM | 1.5% of 140,000 active;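 active means viability at or under a set limit, the compound median less 4 SD, cut at about 6% in these data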;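 further: 0% = Hyamine 1622 control at 20 µM and 100% = untreated cell control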
# The depositor's hits bear a star; / = no result given. Only a selection was taken, and hits are over-represented in it overall.
SMILES,HUVEC inhibit,HCT116 PTEN-null,Candida biofilm,Lung fibro prol,H69AR growth 86K,HCT116 bCat-KO
CCCOC(=O)C1=C(C)NC2=C(C(=O)CCC2)C1c1cccs1 (stereo not given),99,92,4,105,92,95
O=C(COC(=O)C1CC1)NCc1ccccc1Cl,/,103,/,/,/,100
COc1ccc(C2=CC(c3sccc3C)n3nnnc3N2)cc1 (stereo not given),91,84,5,94,40,75
COc1ccc(C(=O)NCC(c2cccnc2)N2CCN(c3ccccc3OC)CC2)cc1OC (stereo not given),103,72,24*,103,95,79
CCCCCC(=O)N1CC2(CC)CN(C(=O)CCCCC)CC(CC)(C1)C2=O,101,/,7,92,90,/
Cc1cc(-c2n[nH]c(=S)n2/N=C/C(Cl)=C/c2ccccc2)n[nH]1,/,2.2*,/,/,/,5.0*
COCCNC(=S)N/N=C(\C)c1ccccc1O,/,8,/,/,/,4.2*
CCOc1ccc(C(C(=O)NC2CCCCC2)N(C(=O)c2ccco2)c2ccc(-n3cnnn3)c(C)c2)cc1 (stereo not given),93,97,4,90,102,97
Cc1cccc(OCC(=O)N/N=C\c2cc3c(cc2[N+](=O)[O-])OCO3)c1C,75,77,-1,100,86,76
Cc1cnc(NC(=O)c2c(O)c3cccc4c3n(c2=O)CCC4)s1,89,84,0,97,5.7*,80
COc1ccc(N=CC2=C(O)c3ccccc3C2=O)cc1,83,60,5,104,35*,73
Nc1c(C(=O)OCC2CCCO2)c2nc3ccccc3nc2n1C1CCCC1 (stereo not given),54,20,3,70,15*,23
Cc1ccc(OCC(=O)Nc2ccc(-c3nc4ncccc4o3)cc2)c(C)c1,71,103,3,97,33*,101
CCC(=O)OC1=C2C(=Nc3c(c(=O)n(C)c(=O)n3C)C2c2ccccc2)c2ccccc21 (stereo not given),89,/,8,101,104,/
Cc1ccc(S(=O)(=O)Nc2ccc3c(c2)nc(CN2CCCC2)n3C)cc1,92,93,8,92,82,95
COc1ccc(C(NC(C)=O)c2c(O)ccc3ccccc23)cc1OC (stereo not given),/,84,/,/,/,86
O=c1c2ccccc2sn1-c1cc(S(=O)(=O)N2CCOCC2)ccc1N1CCCC1,73,98,6,55,1.0*,87
Cc1cccc(Cn2cc(/C=C/[N+](=O)[O-])c3ccccc32)c1,/,3.0*,/,/,/,3.2*
CCN(CC)S(=O)(=O)c1ccc(-c2nnc(SCc3nnc(-c4ccccc4)o3)o2)cc1,53,8,5,69,20*,22
Cc1ccc(C)c(N2CCN(C(=O)CNS(=O)(=O)c3cccs3)CC2)c1,89,94,7,94,98,98
Cc1onc(-c2c(F)cccc2Cl)c1C(=O)N1CCCc2ccccc21,63,37,2,85,19*,53
Cc1ccn2c(-c3csc(NCc4ccccc4)n3)c(C)nc2c1,63,49,5,85,22*,51
COc1ccc(Cl)cc1NC(=O)C1CCCO1 (stereo not given),96,108,3,88,112,104
CCC(C)(C)n1nnnc1C(c1ccc(O)c(OC)c1)N1CCN(c2nc3ccccc3s2)CC1 (stereo not given),93,83,10,94,14*,66
C=CCn1c(COc2cccc(C)c2)nnc1SCn1nnc2ccccc2c1=O,/,96,/,/,/,86
SMILES,HUVEC inhibit,HCT116 PTEN-null,Candida biofilm,Lung fibro prol,H69AR growth 86K,HCT116 bCat-KO
COc1ccc(NC(=O)c2c(C(F)(F)F)nn(C)c2SCc2ccccc2Cl)cc1,/,69,/,/,/,73
C[C@H]1CC[C@H]2C(=O)N3[C@H](c4ccccc4Br)[C@@H](C)CC[C@H]3C(=O)N2[C@@H]1c1ccccc1Br,/,3.0*,/,/,/,2.3*
Cc1csc2cc(-c3cccc([N+](=O)[O-])c3)c(-c3cccc([N+](=O)[O-])c3)c[n+]12,/,99,/,/,/,90
COc1ccc(-c2noc(CSc3nc4ccccc4c(=O)n3-c3ccccc3)n2)cc1,83,69,5,86,29*,64
CCN1CCN(c2nc(-c3ccccn3)nc3ccccc23)CC1,90,11,4,87,62,11
CCCCC(O)(CCN1CCOCC1)c1ccc(Cl)cc1 (stereo not given),99,75,-2,98,97,73
COCCn1cc(C(=O)N2CCN(C)CC2)c2c3ccccc3n(C)c2c1=O,97,95,9,100,74,102
Cc1cc(N2CCOCC2)nc(NCc2ccccc2)n1,115,75,4,93,91,93
COC(=O)c1ccc(NC(c2ccc(Cl)cc2)P(=O)(OC)OC)cc1 (stereo not given),/,87,/,/,/,76
COC(=O)c1ccc2c(=O)n(CCCCCC(=O)NCc3ccc4c(c3)OCO4)c(=O)[nH]c2c1,98,94,4,94,87,104
C/C(=N\NC(=O)CC(C)C)c1ccc(N2CCCCC2)cc1,/,95,/,/,/,99
CCOC(=O)c1c(NC(=O)c2nn(CC)cc2Br)sc2c1CCCCC2,89,73,2,86,66,83
CC1=C(C#N)c2nc(N)c(C#N)c(C)c2/C1=C\c1ccccc1,13*,/,8,8.1*,1.6*,/
CCc1[nH]nc2c1C(c1ccc(Br)s1)C(C#N)=C(N)O2 (stereo not given),69,33,2,24*,1.7*,34
Cn1c(=O)[nH]c2ccc([N+](=O)[O-])nc21,/,93,/,/,/,96
Cn1c(SCC(=O)N(C2CCCCC2)C2CCCCC2)nnc1-c1cccs1,81,69,10,75,20*,71
Cc1nnc(C)n1/N=C/c1ccccc1,87,92,0,100,108,91
Cc1ccc(O)c(C(=O)CC(=O)c2cccc(F)c2)c1,15*,40,5,70,13*,38
CCn1c(COc2ccc(C)cc2)nnc1SCC(=O)Nc1ccc2c(c1)OCCO2,104,100,5,95,75,98
CCCCC(=O)Nc1sc2c(c1C(=O)OCC)CCC(C=O)=C2Cl,/,1.1*,/,/,/,1.4*
O=C(Nc1ccc(S(=O)(=O)N2CCN(Cc3ccccc3)CC2)cc1)c1cnccn1,101,41,5,93,100,20
